Wnt bcat act: Wnt/beta-catenin pathway activation; actives 1.2% (n = 300,000); Wnt/beta-catenin reporter cell assay, activator, plate reader; activation, % at 9.35 µM; in the data active means activation above about 30%, passing the limit was not always enough; inconclusive means no clear call, values can overlap the other calls;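 further: 0% = neutral control wells and 100% = positive control wells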
esBAF inh: inhibitors of esBAF chromatin remodeling in mouse ES cells; actives 2% (n = 350,000); reporter increase, % at 12.5 µM; AID 602393; Bmi1-luciferase knock-in reporter, 24 h; 100% = twice the neutral-well signal; in the data active means activation above about 40%; inconclusive means no clear call, values can overlap the other calls;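 further: 0% = median of the plate's neutral control wells and 100% = double that signal; a rise in the Bmi1 reporter signal indicates esBAF inhibition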
Xi reactivation: reactivates the inactive X chromosome in mouse fibroblasts; XiGFP mouse fibroblasts, % GFP-positive cells imaging, 3 d; cells co-treated with 5-aza-dC sensitizer; scaled so ellipticine positive control = 100%; activation, % at 7.58 µM; actives 0.055% (n = 360,000);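 active means mean normalized replicate activation at least 10% and every replicate at or above 10%; inconclusive means only one of the two criteria met; inactive means mean below 10% and not all replicates reach 10%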;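 further: 0% = median of on-plate neutral control wells and 100% = ellipticine 6 µM median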
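System: 68-5-11 XiGFP fibroblast line; Timing: 3 days compound exposure; Compound dosing: one concentration, pinned; Benchmarks: positive control ellipticine, 6 µM final; Buffer or medium: DMEM containing 5-aza-dC.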
Casp6 inh: blocks human caspase-6 cleavage activity; inhibition, % at 12.5 µM; purified caspase-6, Z-VEID-R110 cleavage fluorescence; actives 0.53% (n = 350,000); P55212;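 active means mean inhibition across replicates at least about 35%, with every replicate also reaching that limit, limit read from the data; inconclusive means only one of the two criteria met; inactive means neither criterion met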;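 further: 0% = median of neutral control wells and 100% = no fluorescence left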
NSD2 HMT inh: NSD2 (human) methyltransferase inhibition; inhibition, % at 12.5 µM; actives 0.54% (n = 310,000); NSD2 peptide methylation, AlphaScreen, 120 min; AID 743445; O96028; in the data active means inhibition above about 50%
MITF TRPM1 HTS: increases MITF-driven TRPM1 promoter luciferase signal. SK-MEL-5 TRPM1-promoter luciferase, 24 h; % of positive control, neutral wells = 0. activation, % at 12.5 µM. actives 0.75% (n = 300,000). AID 588334;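 active means mean activation of at least 80% with every replicate also reaching 80%; inconclusive means mean reaches 80% but some replicate falls short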;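 further: 0% = neutral control wells and 100% = parthenolide positive control wells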
* marks the source's active call; other numbers are inactive results; ? = inconclusive; · = no result shown. Sampled rows, rich in hits. Any-hit rate of the full collection: about 3%.

SMILES	Wnt bcat act	esBAF inh	Xi reactivation	Casp6 inh	NSD2 HMT inh	MITF TRPM1 HTS
CC(=O)N(C)C[C@@H]1Oc2ccc(NC(=O)NC(C)C)cc2CC(=O)N(C)C[C@H]1C	·	·	0	·	·	·
COc1ccc(Cl)cc1C(=O)Nc1ccc2c(c1)OCO2	·	51*	·	·	5	·
COc1cc(C(=O)O/N=C2\C=CC(=O)C(C)=C2)cc(OC)c1OC	61*	-7	·	·	0	·
CC(=O)N1[C@H](CNC(=O)CN2CCOCC2)[C@@H](c2ccccc2)[C@@H]1CO	·	0	0	·	·	·
C[C@H]1CN([C@@H](C)CO)C(=O)c2cccc(NS(C)(=O)=O)c2O[C@@H]1CN(C)Cc1ccc(C(F)(F)F)cc1	·	-4	0	-2	·	·
COc1ccc(N2CCN(C(=O)C3Cc4ccccc4CN3C(=O)c3ccccc3)CC2)cc1 (stereo not drawn)	16	72*	0	6	0	47
Cc1ccc(-n2c(SCC(=O)c3ccc(O)c(O)c3)nnc2-c2ccccc2)cc1	·	·	·	·	2	·
Cc1ccccc1C(=O)NC1CCN(Cc2ccccc2)CC1	13	·	1	-11	-3	-4
Cc1onc(NC(=O)NC(=O)c2c(Cl)cccc2Cl)c1Br	1	-1	0	-1	10	-3
Cc1ccc(COc2ccc3c(c2)OCO3)cc1	33*	21	0	-1	4	60
CCOc1ccc(-c2c(C(=O)N/N=C/c3ccccc3)nnn2-c2nonc2N)cc1	34*	1	0	0	-2	·
CCNc1nc(C#N)nc2c1ncn2-c1cc(F)cc(F)c1	-1	0	0	-4	·	0
Cc1ccc(NC(=O)CCC(=O)c2cccs2)cc1	41*	6	·	·	0	·
Cc1noc(C)c1NC(=O)Nc1cccc2c1O[C@H](CN(C)Cc1ccc(C(=O)Nc3ccccc3N)cc1)[C@@H](C)CN([C@@H](C)CO)C2=O	·	·	0	1	·	·
Cc1nn(C)cc1NC(=O)C[C@@H]1CC[C@H]2[C@H](COc3ccc(NC(=O)NC(C)C)cc3C(=O)N2C)O1	·	-1	0	0	·	·
CC(=O)c1ccc(-n2c(SCC(=O)c3c[nH]c4ccccc34)nc3ccccc3c2=O)cc1	45*	·	0	0	-2	-9
O=C(CSc1ccc(-c2cccs2)nn1)N1CCCCCC1	·	50*	·	·	-2	-7
CCc1ccc(C(=O)Nc2ccc3nc(C)ccc3c2)cc1	10	39	0	0	·	99*
CO[C@H]1CN(C)C(=O)c2ccc(NC(C)=O)cc2OC[C@H](C)N(C(=O)c2cccnc2)C[C@@H]1C	·	·	1	-1	·	·
CCCN(C)C[C@@H]1OCCCC[C@@H](C)Oc2ccc(NC(=O)CCC(F)(F)F)cc2C(=O)N([C@@H](C)CO)C[C@@H]1C	·	-1	0	-2	·	·
CCC(=O)N1CC2(CCN(C(=O)c3cccnc3)CC2)c2c([nH]c3cc(OC)ccc23)[C@H]1CO	·	·	0	-1	·	·
O=C(Nc1ccc(NC(=O)c2cccs2)cn1)c1ccccc1	44*	·	0	1	-2	?
CC(C)(C)c1ccc(C(=O)Nc2ccc([N+](=O)[O-])cn2)cc1	·	·	0	-3	-3	107*
N/C(Cc1cccs1)=N\OC(=O)COc1ccccc1	6	17	·	·	-2	21
Cc1ccsc1/C=N/Nc1ccc(F)cc1F	10	·	0	2	5	95*
SMILES	Wnt bcat act	esBAF inh	Xi reactivation	Casp6 inh	NSD2 HMT inh	MITF TRPM1 HTS
Cc1ccc(C(=O)Nc2ccc3c(c2)OCO3)cc1S(=O)(=O)N1CCCC1	·	79*	·	·	-1	46
CN(C)C(=O)[C@@H]1[C@@H](CO)[C@@H]2Cn3c(ccc(-c4ccccc4)c3=O)[C@@H]2N1Cc1ccccc1	·	-3	1	7	·	·
Cc1ccc(/C(N)=N/OC(=O)c2ccc3c(c2)OCO3)cc1	22	·	0	-3	-4	72
O=C(NCC[C@H]1CC[C@H](NC(=O)C2CCOCC2)[C@@H](CO)O1)c1ccc(F)cc1	·	-3	0	2	·	·
CC(=O)N1CC2(C1)[C@H](c1ccccc1)[C@H](CO)N2C(=O)c1ccncc1	·	·	0	·	·	·
Oc1c(C=Nc2ccc(Cl)cn2)sc2ccccc12	46*	·	0	-1	2	46
c1cc2c(cc1CNc1ccc(N3CCOCC3)cc1)OCO2	8	69*	0	-1	·	75
CC(C)NC(=O)N1[C@H](CO)[C@@H]2c3ccccc3N(C(=O)C3CCC3)C[C@@H]21	·	1	0	1	·	·
O=c1c2ccccc2nc2c3ccccc3cnn12	10	74*	0	-5	-6	48
NCCN1CCN(CC(=O)N2c3ccccc3C(=O)Nc3cccnc32)CC1	-1	-2	0	-25	·	5
O=C(C1CCC1)N1CC(=O)N2[C@H](CO)[C@@H](c3ccc(C#Cc4cccc(F)c4)cc3)[C@H]2C1	·	·	0	·	·	·
CCOc1ccccc1C1N=C(c2ccc(OC)cc2)CC(c2ccccc2O)N1 (stereo not drawn)	30	·	0	-1	-7	?
O=[N+]([O-])c1ccc(Sc2cccc3cccnc23)cc1	10	46*	·	-5	14	6
CO[C@@H]1CN(C)C(=O)c2ccc(NS(=O)(=O)c3ccccc3F)cc2OC[C@H](C)NC[C@@H]1C	·	-2	0	-2	·	·
O=C(COc1ccc2ccccc2c1Br)Nc1ccncc1	4	·	0	-1	3	40
O=C(O)C1Cc2ccccc2CN1C(=O)c1ccco1 (stereo not drawn)	-1	-11	0	8	0	·
Cc1noc(C)c1S(=O)(=O)N(C)C[C@@H]1OCCCC[C@@H](C)Oc2ccc(NC(=O)Cc3ccccc3)cc2C(=O)N([C@@H](C)CO)C[C@H]1C	·	7	0	-3	·	·
C(=NN1CCCCCC1)c1ccc2c(c1)OCO2	33*	19	0	-6	1	23
O=C(CSc1ccc(-c2cccc([N+](=O)[O-])c2)nn1)N1CCCCC1	0	·	0	-1	0	9
CCOc1ccc(S(=O)(=O)Nc2ccc(C(=O)NN)cc2)cc1	53*	1	0	-1	-12	-1
O=C(CSc1cccs1)Nc1cccc2ccccc12	0	72*	0	0	-2	65
CCC(=O)Nc1ccc(C(=O)OCc2ccccc2Cl)cc1	·	?	·	·	0	121*
c1ccc2c(-c3csc(-c4ccncc4)n3)c[nH]c2c1	28	52*	0	0	-3	126*
Cc1ccc(C(=O)Nc2ccncc2)cc1S(=O)(=O)N1CCOCC1	-2	-7	0	-2	2	12

Screens as filed in PubChem.
